Laboratory results as given in ChEMBL document CHEMBL3797027, “Potent anti-proliferative actions of a non-diuretic glucosamine derivative of ethacrynic acid” (Bioorg Med Chem Lett, 2016).
The source made the active and inactive calls.

Tests used:
[1] = system: MDA-MB-231; assay: Induction of ROS generation in human MDA-MB-231 cells at 20 and 40 uM incubated for 3 hrs after pre-incubation with 3 mM NAC for 1 hr by DCFDA staining based flow cytometry; assay type: functional, cell-based
In short: (§1)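 Cells were exposed for 3 h to compound, or to 25 µM H2O2 as positive control. Where indicated, 3 mM N-acetylcysteine was given 1 h before treatment. Pellets were stained with DCF-DA for 30 min, and intracellular ROS was read as fluorescence shift by flow cytometry against untreated controls.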

[2] = system: MDA-MB-468; assay: Cytotoxic activity against human MDA-MB-468 cells assessed as inhibition of cell proliferation incubated for 72 hrs by MTT assay; assay type: functional, cell-based; conditions: MDA-MB-468, 72 h
In short: (§2)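 MTT cell survival assay. IC50 is the concentration that inhibits tumour cell proliferation by 50%, read from cell survival curves. Values are given as mean ± SD of three independent experiments.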

[3] = system: MDA-MB-231; assay: Induction of ROS generation in human MDA-MB-231 cells at 20 and 40 uM incubated for 3 hrs after pre-incubation with 3 mM NAC for 1 hr by DCFDA staining based fluorescence microscopy; assay type: functional, cell-based
In short: (§3)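 After 3 h exposure at different concentrations, DCFH-DA fluorescence was imaged by fluorescence microscopy. H2O2 (25 µM) served as positive control. In some wells, cells were pretreated with 3 mM N-acetylcysteine before compound addition.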

[4] = system: NCI-H1299; assay: Induction of ROS generation in human H1299 cells at 20 and 40 uM incubated for 3 hrs by DCFDA staining based fluorescence microscopy; assay type: functional, cell-based; in short: as §3
[5] = Cytotoxic activity against human SKBR3 cells assessed as inhibition of cell proliferation incubated for 72 hrs by MTT assay; assay type: functional, cell-based; conditions: SK-BR-3, 72 h; in short: as §2
[6] = system: HCT-116; assay: Induction of ROS generation in human HCT116 cells at 20 and 40 uM incubated for 3 hrs by DCFDA staining based flow cytometry; assay type: functional, cell-based; in short: as §1
[7] = target: Glutathione S-transferase P (Homo sapiens) (UniProt P09211); assay: Inhibition of GSTP1 in human MDA-MB-231 cells assessed as reduction in GST-pi activity pre-incubated for 3 hrs followed by chlorodinitrobenzene and reduced glutathione addition by photometric assay
[8] = system: MDA-MB-231; assay: Induction of cell cycle arrest in p53 mutant expressing human MDA-MB-231 cells assessed as accumulation at G2/M phase incubated for 24 hrs by propidium iodide staining based flow cytometry; assay type: functional
[9] = system: Mus musculus; assay: Toxicity in mouse assessed as induction of weight loss at 120 mg/kg/week for 2 weeks; assay type: organism-based; conditions: in vivo, 336 h
[10] = system: Mus musculus; assay: Toxicity in mouse assessed as induction of paralysis at 120 mg/kg/week for 2 weeks; assay type: organism-based; conditions: in vivo, 336 h
[11] = Potency index, ratio of IC50 for ethacrynic acid to IC50 for test compound for cytotoxic activity against human SKBR3 cells assessed as inhibition of cell proliferation incubated for 72 hrs by MTT assay; assay type: functional, SK-BR-3
[12] = system: NCI-H1299; assay: Increase in p21 (waf1/cip1) protein expression in p53 deficient human H1299 cells at 10 to 40 uM by Western blot method; assay type: functional, cell-based
In short: (§4)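 H1299 (p53-null), HCT116 (p53 wild type) and MDA-MB-231 (p53 mutant) cells were treated, then lysates were immunoblotted for p53, p21, PUMA and PARP. β-Actin served as loading control.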

[13] = system: MDA-MB-231; assay: Reduction in cellular total thiol levels in human MDA-MB-231 cells incubated for 3 hrs by Ellman's reagent based assay; assay type: functional, cell-based
In short: (§5)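 Cells exposed to 0–40 µM compound for 3 h, then trypsinized. Total thiols in cell extracts were quantified with Ellman's reagent.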

[14] = target: Glutathione S-transferase P (Homo sapiens) (UniProt P09211); assay: Inhibition of GSTP1 in human HCT116 cells assessed as reduction in GST-pi activity at 50 uM pre-incubated for 3 hrs followed by chlorodinitrobenzene and reduced glutathione addition by photometric assay; conditions: HCT-116
[15] = Cytotoxic activity against human MCF10A cells assessed as inhibition of cell proliferation incubated for 72 hrs by MTT assay; assay type: cell-based; conditions: mcf-10a; in short: as §2
[16] = system: HT-29; assay: Potency index, ratio of IC50 for ethacrynic acid to IC50 for test compound for cytotoxic activity against human HT-29 cells assessed as inhibition of cell proliferation incubated for 72 hrs by MTT assay; assay type: functional
In short: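 Index is the reference IC50 divided by the test IC50. Both IC50s were taken from MTT cell survival curves, each as mean ± SD of three independent experiments.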

[17] = system: MDA-MB-231; assay: Increase in p21'cip1 protein expression in p53 mutant expressing human MDA-MB-231 cells at 10 to 40 uM by Western blot method; assay type: functional, cell-based; in short: as §4
[18] = system: Mus musculus; assay: Toxic diuretic effect in 12 hrs fasted CD1 mouse assessed as increase in urine output at 10 mg/kg, ip measured 6 to 24 hrs post dose relative to untreated control; assay type: toxicity, organism-based; conditions: in vivo
In short: (§6)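 Female CD-1 mice fasted 12 h, then given compound IP at 10 mg/kg in PEG/EtOH/H2O (54:14:32). Vehicle control group included. Mice were housed singly in metabolic cages with free access to water. Voided urine was collected in graduated tubes under the cages over 0–6 h and 6–24 h after injection.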

[19] = system: Mus musculus; assay: Toxicity in mouse assessed as induction of lethargy at 120 mg/kg/week for 2 weeks; assay type: organism-based; conditions: in vivo, 336 h
[20] = system: MDA-MB-468; assay: Potency index, ratio of IC50 for ethacrynic acid to IC50 for test compound for cytotoxic activity against human MDA-MB-468 cells assessed as inhibition of cell proliferation incubated for 72 hrs by MTT assay; assay type: functional
[21] = system: Mus musculus; assay: Toxic diuretic effect in 12 hrs fasted CD1 mouse assessed as increase in urine output at 10 mg/kg, ip measured 0 to 6 hrs post dose relative to untreated control; assay type: toxicity, organism-based; conditions: in vivo; in short: as §6
[22] = system: MDA-MB-231; assay: Cytotoxic activity against human MDA-MB-231 cells assessed as inhibition of cell proliferation incubated for 72 hrs by MTT assay; assay type: functional, cell-based; conditions: MDA-MB-231, 72 h; in short: as §2
[23] = system: NCI-H1299; assay: Increase in p21'cip1 protein expression in p53 deficient human H1299 cells at 10 to 40 uM by Western blot method; assay type: functional, cell-based; in short: as §4
[24] = system: MDA-MB-231; assay: Increase in PUMA protein expression in p53 mutant expressing human MDA-MB-231 cells at 10 to 40 uM by Western blot method; assay type: functional, cell-based; in short: as §4
[25] = system: HCT-116; assay: Reduction in cellular total thiol levels in human HCT116 cells at 40 uM incubated for 3 hrs by Ellman's reagent based assay; assay type: functional; in short: as §5
[26] = system: MDA-MB-231; assay: Induction of ROS generation in human MDA-MB-231 cells at 20 and 40 uM incubated for 3 hrs by DCFDA staining based fluorescence microscopy; assay type: functional, cell-based; in short: as §3
[27] = system: MDA-MB-231; assay: Increase in cleaved PARP protein expression in p53 mutant expressing human MDA-MB-231 cells at 10 to 40 uM by Western blot method; assay type: functional, cell-based; in short: as §4
[28] = target: Glutathione S-transferase P (Homo sapiens) (UniProt P09211); assay: Inhibition of GSTP1 in human HCT116 cells assessed as reduction in GST-pi activity pre-incubated for 3 hrs followed by chlorodinitrobenzene and reduced glutathione addition by photometric assay; conditions: HCT-116
[29] = system: MDA-MB-231; assay: Increase in p53 protein expression in p53 mutant expressing human MDA-MB-231 cells at 10 to 40 uM by Western blot method; assay type: functional, cell-based; in short: as §4

Chain of Glutathione S-transferase P (Homo sapiens) (P09211 2-210 limits assumed): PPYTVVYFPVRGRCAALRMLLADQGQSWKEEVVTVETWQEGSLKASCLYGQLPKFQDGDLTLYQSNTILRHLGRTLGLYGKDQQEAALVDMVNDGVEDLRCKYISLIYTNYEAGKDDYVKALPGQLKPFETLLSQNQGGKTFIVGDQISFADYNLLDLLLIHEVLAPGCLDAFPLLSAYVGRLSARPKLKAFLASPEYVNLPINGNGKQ

C=C(CC)C(=O)c1ccc(OCC(=O)N[C@@H]2[C@@H](O)[C@H](O)[C@@H](CO)O[C@H]2O)c(Cl)c1Cl
Non-toxic: Activity [9] | Activity [10] | Activity [15] | Activity [18] | Activity [19] | Activity [21]
3: Ratio IC50 [11] | Ratio IC50 [16] | Ratio IC50 [20]
16.1 µM: IC50 [5]
18.4 µM: IC50 [2]
58%: Imax [25]
active: Activity [4] | Activity [6] | Activity [7] Dose-dependent effect | Activity [8] Dose-dependent effect | Activity [12] | Activity [13] Dose-dependent effect | Activity [17] | Activity [23] | Activity [24] | Activity [26] | Activity [27] | Activity [28] Dose-dependent effect | Activity [29]
inactive: Activity [1] | Activity [3]
12.2 µM: IC50 [22]
60%: Imax [14]
